Compound activity as filed in PubChem BioAssay.
Compounds with a hit are over-represented: about 3.3% of the library has one in this group of screens.
GAA850 FXN act = increases GAA850 frataxin promoter reporter activity | HEK293 lucGAA850 FXN promoter luciferase reporter, 24 h; percent of 10 µM SAHA response | activation, % at 6 µM | 0.56% of 360,000 active | AID 540364;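 active means activation above the average of all compounds screened plus 3 SD, cutoff fixed separately per campaign, cut at about 7.5% in these data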
AHR activator = human AHR activation; P35869; AHR-responsive luciferase reporter cells, luminescence; activation, % at 5 µM; 2.5% of 320,000 active; AID 2796; in the data active means activation above about 47%
Target sequence (P35869 whole entry, looked up): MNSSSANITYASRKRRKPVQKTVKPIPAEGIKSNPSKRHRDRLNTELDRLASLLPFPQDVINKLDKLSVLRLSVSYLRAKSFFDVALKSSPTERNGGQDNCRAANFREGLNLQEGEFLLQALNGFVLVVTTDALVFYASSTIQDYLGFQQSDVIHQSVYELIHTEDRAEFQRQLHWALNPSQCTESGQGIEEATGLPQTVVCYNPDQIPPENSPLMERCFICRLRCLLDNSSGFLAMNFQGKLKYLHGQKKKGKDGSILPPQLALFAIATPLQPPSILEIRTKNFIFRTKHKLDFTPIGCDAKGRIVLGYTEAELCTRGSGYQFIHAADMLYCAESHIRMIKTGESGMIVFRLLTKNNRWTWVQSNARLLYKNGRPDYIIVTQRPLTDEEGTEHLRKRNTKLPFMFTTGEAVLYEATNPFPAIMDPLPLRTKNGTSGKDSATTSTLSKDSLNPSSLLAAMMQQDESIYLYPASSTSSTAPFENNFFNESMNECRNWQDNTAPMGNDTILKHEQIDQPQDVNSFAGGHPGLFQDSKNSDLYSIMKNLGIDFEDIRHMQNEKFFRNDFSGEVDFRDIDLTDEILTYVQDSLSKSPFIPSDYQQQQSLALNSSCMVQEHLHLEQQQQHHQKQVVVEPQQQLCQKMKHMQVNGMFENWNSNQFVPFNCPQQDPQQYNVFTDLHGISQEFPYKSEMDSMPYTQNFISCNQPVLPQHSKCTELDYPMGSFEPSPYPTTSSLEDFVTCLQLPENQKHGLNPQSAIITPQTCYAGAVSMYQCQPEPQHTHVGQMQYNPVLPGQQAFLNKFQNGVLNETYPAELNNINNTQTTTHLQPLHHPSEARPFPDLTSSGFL
ABCB6 inh MLPCN = inhibitors of human ABC transporter ABCB6; 0.19% of 360,000 active; K562-ABCB6 porphyrin accumulation, flow cytometry, 1 h; active compounds read low; fluorescence ratio to DMSO, % at 10 µM; AID 602162;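 active means fluorescence ratio to DMSO below 75%, the collection mean minus 3 SD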;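 further: signal is porphyrin accumulated inside mitochondria; lower ratio means ABCB6 inhibition with less porphyrin fluorescence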
STAT3 act = increases IL-6 driven STAT3 reporter signal | U3A cells, IL-6 STAT3-luciferase reporter, luminescence; 100% = signal with IL-6 EC80 alone | activation (% of control), % at 5.6 µM | 0.91% of 190,000 active | AID 871;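 active means activation above the screen-wide mean of compound activation plus 3 SD, cut at about 130% in these data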
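Detection: reporter luminescence signal / Assay system: STAT1-lacking human U3A cells, STAT3 luciferase reporter / Incubation: compound pre-incubation 1 h before IL-6, then 6 h stimulation at 37 °C / Control set: IL-6-only high control / Read-out: % activation relative to IL-6 control / Probe or stimulus: Interleukin-6, 33 ng/mL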
A number is an active result; 0 = inactive; - = not tested or not shown.

SMILES | GAA850 FXN act | AHR activator | ABCB6 inh MLPCN | STAT3 act
O=C(Nc1cccc(O)c1)c1cnn2cccnc12 | 0 | 50 | 0 | 0
Cc1cc(C)nc(/N=C(\N)N2CCc3ccccc32)n1 | 0 | 54 | 0 | 0
Cc1cc(=O)oc2cc(NC(=O)c3ccccc3Cl)ccc12 | 0 | 63 | 0 | -
CC1(C(=O)NS(=O)(=O)c2cccs2)CCN1C(=O)C1(c2ccc(Cl)cc2)CC1 (stereo not drawn) | 0 | - | 0 | -
CCC(=O)N1CCc2cc(S(=O)(=O)CCC(=O)N(C)c3ccc(OC)cc3OC)ccc21 | 0 | 0 | 0 | -
O=C(Nc1ccccc1Oc1ccccc1)c1cc([N+](=O)[O-])ccc1Cl | 0 | 108.3 | 0 | 0
COc1cc2ncnc(NCc3ccc(Cl)cc3)c2cc1OC | 0 | 0 | 0 | 0
Cc1cc(C(=O)CCl)c(C)n1CCc1ccccc1 | - | 60.6 | - | 0
CC(C)(C)C1CCC(=NNC(=O)c2ccccc2-n2cccc2)CC1 (stereo not drawn) | 0 | 70 | 0 | 0
COc1cccc(/C=N/NC(=O)c2ccc(COc3ccc(Cl)cc3Cl)o2)c1 | 0 | 53 | 0 | 0
Cc1cc(C(=O)COC(=O)c2cc(O)c3ccccc3c2O)c(C)n1CC1CCCO1 (stereo not drawn) | 0 | - | 0 | 146
N/C(=N\OC(=O)c1cccc([N+](=O)[O-])c1)c1ccccn1 | 0 | 68.2 | 0 | 0
COc1ccccc1/C=C/C1C(C(=O)OCC(C)C)=C(C)N=C2SCCC(=O)N21 (stereo not drawn) | 0 | 0 | 0 | 0
Cc1cc(N2CCN(C)CC2)n2nc(-c3ccc(Cl)cc3)nc2n1 | 0 | 0 | 0 | -
CCOc1ccc(C(=O)Nc2cccc3cccnc23)cc1 | 0 | 51.8 | 0 | -
COc1cccc(CN2C(=O)c3cccc(N)c3C2=O)c1 | 0 | 0 | 0 | 0
COc1cccc(NC(=O)c2nnn(Cc3ccc(Br)cc3F)c2N)c1 | 0 | 54.2 | 0 | 0
Cc1cccn2c(=O)c3cc(C(=O)NC4CCCC4)c(=N)n(CC4CCCO4)c3nc12 (stereo not drawn) | 0 | 55 | 0 | -
CC1CC(C)CN(S(=O)(=O)c2ccc(C(=O)OCC(=O)NCCN3C(=O)CSC3=O)cc2)C1 (stereo not drawn) | 0 | 0 | 0 | 0
C=CCNC(=S)Nc1c(C(=O)OC)[nH]c2cc(OC)ccc12 | 0 | 77 | 0 | -
O=C(Cc1ccccc1)Nc1nnc(-c2cccs2)s1 | 0 | 69 | 0 | 0
Cc1cccc(/C=N\NC(=O)c2sccc2-n2cccc2)c1 | 0 | 63.7 | 0 | 0
Cn1nc(C(F)(F)F)c2cc(C(=O)Nc3ccc(C(F)(F)F)cc3)sc21 | 0 | 0 | 0 | -
CCOc1ccc(-c2nnc3ccc(SCC(=O)Nc4nc5ccc(C)cc5s4)nn23)cc1 | 0 | 63 | 0 | 0
Cc1c(C(=O)Nc2ccc(Cl)cc2)c2ccccn2c1CCc1ccncc1 | 0 | 87 | 0 | 0
SMILES | GAA850 FXN act | AHR activator | ABCB6 inh MLPCN | STAT3 act
CN(C)S(=O)(=O)Oc1ccsc1C(=O)Nc1ccc(C(F)(F)F)cc1 | 0 | 55.3 | 0 | 0
COc1cccc(C(=O)/C=C2\Sc3ccccc3N2C)c1 | 0 | 58 | 0 | 0
CN(C)S(=O)(=O)N1CCc2ccccc2C1 | 0 | 0 | 0 | 0
COc1ccccc1C(=O)NC(=O)COC(=O)c1ccc(Cl)nc1 | 0 | 0 | 0 | -
Cn1c(Cc2nc3ccccc3n2C)nc2ccccc21 | 0 | 0 | 0 | -
Cc1cccn2c(=O)c(C=O)c(N3CCN(C)CC3)nc12 | 0 | 0 | 0 | -
COc1ccc(-c2cc(C(=O)NC(C)c3ccccn3)c3ccccc3n2)cc1OC (stereo not drawn) | 0 | 0 | 0 | -
S=C(N=Nc1ccccc1)NNc1ccccc1 | 0 | 53 | 0 | 0
COc1ccc(NC(=S)/N=C(\N)Nc2nc(C)c3ccc(C)cc3n2)cc1 | 0 | 55.4 | 0 | 0
CCc1nn(CC(=O)NCCN2CCN(C)CC2)c(=O)c2cc3c(OC)cccc3n12 | 0 | 0 | 0 | -
O=C(CC1Nc2ccccc2NC1=O)Nc1cc(Cl)cc(Cl)c1 (stereo not drawn) | 0 | 48 | 0 | 0
CCc1nc2ccc(C(=O)NCCCn3ccnc3)cn2c1N(C)Cc1nccs1 | 0 | - | 0 | -
COc1ccc(N=CC2=C(O)c3ccccc3C2=O)c(OC)c1 | 0 | 54 | 0 | 0
CCc1ccccc1NC(=S)N1CCN(c2cccc(OC)c2)CC1 | 0 | 0 | 0 | -
CC(=O)c1c(C)[nH]c(C(=O)COC(=O)Cc2ccccc2F)c1C | 0 | 0 | 0 | -
COc1ccc(OC)c(NC(=O)CC(NCCC2=CCCCC2)C(=O)O)c1 (stereo not drawn) | - | - | - | 0
CCCCc1c(-c2cccc(Br)c2)ncn1CCc1ccccc1OC | - | - | 0 | -
COc1ccc(C(=O)OCC(=O)NC2CC2)cc1OC | 0 | 0 | 0 | -
c1ccc2c(c1)oc1c(N3CCOCC3)ncnc12 | 0 | 73 | 0 | 0
COc1cc(OC)c2c(=O)cc(-c3cccnc3)oc2c1 | 0 | 62 | 0 | -
CCn1nc(NC(=O)c2ccncc2)c2cc3cc(C)ccc3nc21 | 0 | 62 | 0 | 0
COc1ccccc1N(CC(=O)NC(C)C)S(=O)(=O)c1cccs1 | 0 | 0 | 0 | 0
NC(CSCc1cccc(Br)c1)C(=O)O (stereo not drawn) | 0 | 0 | 0 | 0
COc1ccc(/C=N/NC(=O)c2cc(-c3ccc4c(c3)OCO4)n[nH]2)cc1OC | 0 | 72.6 | 0 | 0
Nc1c2c(nc3sc4c(c13)CCCC4)-c1ccccc1CC2 | 0 | 0 | 0 | -
SMILES | GAA850 FXN act | AHR activator | ABCB6 inh MLPCN | STAT3 act
Cc1ccc(S(=O)(=O)/N=C2/C=C(Sc3ncn[nH]3)C(=O)c3ccccc32)c(C)c1 | - | 50 | - | 142
O=C(Nc1ccccc1Cl)c1ccccc1Oc1ccc(C(F)(F)F)cc1[N+](=O)[O-] | 0 | 74.8 | 0 | 0
COc1ccc(Oc2nc(-c3cccnc3)nc3ccccc23)cc1 | 0 | 0 | 0 | -
O=C(Nc1ccccc1)[C@@H]1CCCN1S(=O)(=O)c1ccc(Cl)cc1 | 0 | 0 | 0 | -
O=C(NC(=S)NCCc1ccccc1)c1ccccc1 | 0 | 69 | 0 | 0
N#CC1=C(N)Oc2n[nH]c(-c3ccccc3)c2C1c1cccc(OC(=O)N2CCOCC2)c1 (stereo not drawn) | 0 | 0 | 0 | 0
COc1ccc(C)cc1NS(=O)(=O)c1ccc(NC(=O)CN(c2cc([N+](=O)[O-])ccc2C)S(C)(=O)=O)cc1 | 0 | 48 | 0 | 0
O=C(NNC(=O)c1ccccc1-n1cccc1)c1ccc(Cl)cc1 | 0 | 62 | 0 | 0
CCCCN(C(=N)N1CCCCC1)c1nc(C)c([N+](=O)[O-])c(=O)[nH]1 | 0 | 0 | 0 | 0
O=C(NC(=S)NCCc1ccccc1)c1ccccc1F | 0 | 74 | 0 | -
Cc1ccc(NC(=O)CS(=O)CC(=O)Nc2cnc3ccccc3c2)cc1Cl (stereo not drawn) | 0 | 0 | 0 | -
N/C(=N\OC(=O)c1ccccc1Cl)c1cccc([N+](=O)[O-])c1 | 0 | 0 | 0 | -
CCCc1ccc(OCc2ccc(C(=O)O)o2)c(OC)c1 | 0 | 0 | 0 | 0
Clc1ccc(C2=CC(c3ccco3)n3ncnc3N2)cc1 (stereo not drawn) | 0 | 71 | 0 | 0
CCOc1cc(C2C(C(=O)N3CCCCC3)=C(C)NC3=C2C(=O)CCC3)cc(Br)c1O (stereo not drawn) | 0 | 0 | 0 | 0
Cc1nc2scc(-c3ccccc3)c2c(=O)n1N=C1C=CC(=O)C=C1 | - | - | - | 0
CC1CCN(c2nc(/C=C/c3ccccc3)nc3ccccc23)CC1 | 0 | 72 | 0 | 0
Cc1cc(OCc2ccc(C(=O)NN=C3CCCC3)cc2)ccc1Cl | 0 | 0 | 0 | 0
